From PubChem BioAssay
A number with no mark means an inactive call. Activity calls are given as the source filed them.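 Rule for the calls, unless noted: active = growth inhibition above 25% in both replicates, a cutoff set 3 SD above the mean; inconclusive = above 25% in only one replicate; inactive = the rest.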

Test: S. cerevisiae growth inhibition in permissive medium (OD615), pilot counter-assay for S. cerevisiae lifespan shortening project, permissive growth control (AID 705)
Conditions: OD615, 24 h, at 10 µM, active compounds read high
In short: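 System: S. cerevisiae with engineered DeaD lifespan system. Medium: SC raffinose/galactose permissive medium. Doses: single compound dose of 10 µM, 0.25% DMSO final. Schedule: 24 h exposure, 30 °C. Measured by: OD615 turbidity read. Read-out: growth inhibition.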
With `CCCCn1c(CNC(=O)c2cccs2)nc2ccccc21` the growth inhibition was -5.02%.
For `COC(=O)C1=C(C)NC(=O)CC1c1cccc(Cl)c1Cl` (stereo not given), the growth inhibition was -13.4%.
Compound `Cn1c(Cn2c(=O)sc3ccccc32)nnc1SCC(=O)NCCc1ccccc1` has a growth inhibition of -10%.
Work on `Cc1ccccc1S(=O)(=O)Cc1ccc(C(=O)N2CCN(C3CCCCC3)CC2)o1` yielded a growth inhibition of -9.92%.
`Cn1c(C(=O)NC2CCCCC2)cc2c(=O)n(C)c3ccccc3c21` gave a growth inhibition of -10.6%.
Compound `O=c1oc(-c2cccs2)nc2sc3c(c12)CCCCC3` has a growth inhibition of -8.22%.
`CN(C)C(=O)N1CCC(C(=O)NCc2ccc(F)cc2)CC1` showed a growth inhibition of 4.29%.
Compound `Cc1cc(Nc2c(C)cccc2C)n2nc(C)nc2n1` has a growth inhibition of -4.35%.
For `O=C1CC(Nc2ccc(N3CCOCC3)cc2)C(=O)N1c1ccccc1F` (stereo not given), the growth inhibition was 1.41%.
`COc1cc(NC(=O)c2cc(C(C)C)on2)cc(OC)c1OC` showed a growth inhibition of -12.3%.
`CN(C)CCNC(=O)c1ccc2c(c1)N(Cc1ccc(F)cc1)CCS2` gave a growth inhibition of -2.46%.
In the case of `c1ccc2c(c1)nc1n2CCN1CCNC1CCCCC1`, the growth inhibition is reported as -11.4%.
Compound `COC(=O)c1ccsc1NC(=O)C1=COCCO1` has a growth inhibition of -9%.
Work on `c1coc(-c2nc(-c3ccco3)c(-c3ccco3)nc2-c2ccco2)c1` yielded a growth inhibition of -25.2%.
Compound `COc1cc2c(cc1OC)CN(C(=O)C(C)(C)C)CC2` has a growth inhibition of -8.97%.
With `CCOCN(C(=O)Cn1c(CO)nc2ccccc21)c1c(C)cccc1CC` the growth inhibition was -10.7%.
`CC(C)OC(=O)c1nnc(Cc2ccc(F)cc2)o1` gave a growth inhibition of 4.28%.
In the case of `CN(C)Cc1c(O)ccc2occ(C(O)c3ccccc3)c12` (stereo not given), the growth inhibition is reported as -13.2%.
`COc1ccc(N2CCN(C3CC(=O)N(C)C3=O)CC2)cc1` (stereo not given) gave a growth inhibition of -3.33%.
`CC1CCN(c2nc(-c3ccncc3)nc3ccccc23)CC1` gave a growth inhibition of 6.84%.
`Clc1ccccc1OCCN1CCCCC1` gave a growth inhibition of -14.4%.
With `CCOC(=O)C1=C(C)NC(C)=C(C(=O)OCC)C1C(=O)O` the growth inhibition was -3.05%.
`CC(=O)Nn1cc2c(=O)n(C)c(=O)n(C)c2c1` showed a growth inhibition of -5.47%.
For `CCc1nnc(NC(=O)CCN2C(=O)CCC2=O)s1`, the growth inhibition was 4.12%.
Compound `C/C(NCCN1CCOCC1)=C(\C#N)C(N)=O` has a growth inhibition of -3.8%.
`COc1ccc(CCNC(=O)CCn2c(=O)oc3ccccc32)cc1OC` showed a growth inhibition of -6.99%.
With `Cc1ccc(-c2nc(CS(=O)(=O)CC(=O)N3CCc4ccccc4C3)c(C)o2)cc1` the growth inhibition was -3.42%.
`Cc1ccc(-c2nn3c(C)nnc3s2)cc1NC(=O)c1ccc(OC(C)C)cc1` gave a growth inhibition of 12.3%.
Compound `COc1ccc(C(=O)Nc2nncs2)cc1S(=O)(=O)N1CC(c2ccccc2)CC1=O` (stereo not given) has a growth inhibition of -12.7%.
With `CC(C)CC(NS(=O)(=O)c1ccc2c(c1)oc(=O)n2C)C(=O)NC1CCCc2ccccc21` (stereo not given) the growth inhibition was 0.005%.
With `O=C(NCc1cccs1)C1CCN(S(=O)(=O)c2cccc3cccnc23)CC1` the growth inhibition was -3.73%.
Compound `Cc1sc2ncnc(NCc3ccco3)c2c1C` has a growth inhibition of 4.72%.
Work on `CC(=O)Oc1cccc(N2C(=O)C3C(C2=O)C2C=CC3C23CC3)c1` (stereo not given) yielded a growth inhibition of -8.98%.
Work on `Cc1cc(N2C(=O)C3CC=CCC3C2=O)cc(C)c1Br` (stereo not given) yielded a growth inhibition of -3.4%.
Work on `Cn1c(C(=O)N2CCC(C(N)=O)CC2)cc2c(=O)n(C)c3ccccc3c21` yielded a growth inhibition of -2.25%.
In the case of `COc1ccccc1N1CCN(C(=O)c2sc3nc(-c4ccc(F)cc4)cn3c2C)CC1`, the growth inhibition is reported as -6.38%.
In the case of `CC(C)CNS(=O)(=O)c1ccc(S(=O)(=O)N2CCN(CCC#N)CC2)cc1`, the growth inhibition is reported as -11.7%.
`CCCN1Cc2cccc(C(=O)Nc3ccc4c(c3)OCCO4)c2C1=O` gave a growth inhibition of 0.22%.
`CCOC(=O)CN1CC23C=CC(O2)C(C(=O)NC2CCCCCC2)C3C1=O` (stereo not given) gave a growth inhibition of -6.04%.
`Cc1nnc(NC(=O)CSc2nnc(Cc3cccn3C)n2C)s1` gave a growth inhibition of -3.1%.

Test: S. cerevisiae growth inhibition in restrictive medium, OD615, pilot screen, restrictive growth control, yeast lifespan reduction project (AID 706;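 active = growth inhibition above a set limit, 3 SD over mean compound inhibition, in both replicates, cut at about 43% in these data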;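 note: modified DeaD lifespan yeast strain shifted to restrictive glucose medium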)
Conditions: OD615, 48 h, at 10 µM, active compounds read high
In short: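 Assay system – genetically modified Saccharomyces cerevisiae, DeaD replicative lifespan assay strain · Medium – CSMM-D glucose medium · Doses – 10 µM compound, 0.25% DMSO · Times – 4 h pre-incubation, 48 h exposure at 30 °C · Signal – optical density at 615 nm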
In the case of `CCCCn1c(CNC(=O)c2cccs2)nc2ccccc21`, the growth inhibition is reported as -5.51%.
Work on `COC(=O)C1=C(C)NC(=O)CC1c1cccc(Cl)c1Cl` (stereo not given) yielded a growth inhibition of -7.53%.
Compound `Cn1c(Cn2c(=O)sc3ccccc32)nnc1SCC(=O)NCCc1ccccc1` has a growth inhibition of -16.2%.
With `Cc1ccccc1S(=O)(=O)Cc1ccc(C(=O)N2CCN(C3CCCCC3)CC2)o1` the growth inhibition was -5.71%.
`Cn1c(C(=O)NC2CCCCC2)cc2c(=O)n(C)c3ccccc3c21` gave a growth inhibition of -6.48%.
With `O=c1oc(-c2cccs2)nc2sc3c(c12)CCCCC3` the growth inhibition was -6.44%.
`CN(C)C(=O)N1CCC(C(=O)NCc2ccc(F)cc2)CC1` showed a growth inhibition of 9.94%.
`Cc1cc(Nc2c(C)cccc2C)n2nc(C)nc2n1` showed a growth inhibition of 7.11%.
`O=C1CC(Nc2ccc(N3CCOCC3)cc2)C(=O)N1c1ccccc1F` (stereo not given) gave a growth inhibition of -5.97%.
Work on `COc1cc(NC(=O)c2cc(C(C)C)on2)cc(OC)c1OC` yielded a growth inhibition of 14.9%.
With `CN(C)CCNC(=O)c1ccc2c(c1)N(Cc1ccc(F)cc1)CCS2` the growth inhibition was 0.095%.
`c1ccc2c(c1)nc1n2CCN1CCNC1CCCCC1` showed a growth inhibition of -11.7%.
For `COC(=O)c1ccsc1NC(=O)C1=COCCO1`, the growth inhibition was -1.36%.
With `c1coc(-c2nc(-c3ccco3)c(-c3ccco3)nc2-c2ccco2)c1` the growth inhibition was -38.9%.
For `COc1cc2c(cc1OC)CN(C(=O)C(C)(C)C)CC2`, the growth inhibition was -7.4%.
`CCOCN(C(=O)Cn1c(CO)nc2ccccc21)c1c(C)cccc1CC` showed a growth inhibition of 0.69%.
For `CC(C)OC(=O)c1nnc(Cc2ccc(F)cc2)o1`, the growth inhibition was 8.2%.
`CN(C)Cc1c(O)ccc2occ(C(O)c3ccccc3)c12` (stereo not given) gave a growth inhibition of -4.58%.
For `COc1ccc(N2CCN(C3CC(=O)N(C)C3=O)CC2)cc1` (stereo not given), the growth inhibition was 2.79%.
Work on `CC1CCN(c2nc(-c3ccncc3)nc3ccccc23)CC1` yielded a growth inhibition of -2.73%.
In the case of `Clc1ccccc1OCCN1CCCCC1`, the growth inhibition is reported as -20.6%.
In the case of `CCOC(=O)C1=C(C)NC(C)=C(C(=O)OCC)C1C(=O)O`, the growth inhibition is reported as -4.22%.
`CC(=O)Nn1cc2c(=O)n(C)c(=O)n(C)c2c1` gave a growth inhibition of 1.6%.
Work on `CCc1nnc(NC(=O)CCN2C(=O)CCC2=O)s1` yielded a growth inhibition of 5.96%.
Work on `C/C(NCCN1CCOCC1)=C(\C#N)C(N)=O` yielded a growth inhibition of -6.1%.
For `COc1ccc(CCNC(=O)CCn2c(=O)oc3ccccc32)cc1OC`, the growth inhibition was -12.8%.
For `Cc1ccc(-c2nc(CS(=O)(=O)CC(=O)N3CCc4ccccc4C3)c(C)o2)cc1`, the growth inhibition was -1.55%.
For `Cc1ccc(-c2nn3c(C)nnc3s2)cc1NC(=O)c1ccc(OC(C)C)cc1`, the growth inhibition was 56% (active).
In the case of `COc1ccc(C(=O)Nc2nncs2)cc1S(=O)(=O)N1CC(c2ccccc2)CC1=O` (stereo not given), the growth inhibition is reported as 18%.
`CC(C)CC(NS(=O)(=O)c1ccc2c(c1)oc(=O)n2C)C(=O)NC1CCCc2ccccc21` (stereo not given) showed a growth inhibition of -5.15%.
In the case of `O=C(NCc1cccs1)C1CCN(S(=O)(=O)c2cccc3cccnc23)CC1`, the growth inhibition is reported as -6.17%.
`Cc1sc2ncnc(NCc3ccco3)c2c1C` gave a growth inhibition of 6.04%.
In the case of `CC(=O)Oc1cccc(N2C(=O)C3C(C2=O)C2C=CC3C23CC3)c1` (stereo not given), the growth inhibition is reported as -8.59%.
Work on `Cc1cc(N2C(=O)C3CC=CCC3C2=O)cc(C)c1Br` (stereo not given) yielded a growth inhibition of -11.6%.
In the case of `Cn1c(C(=O)N2CCC(C(N)=O)CC2)cc2c(=O)n(C)c3ccccc3c21`, the growth inhibition is reported as 1.93%.
`COc1ccccc1N1CCN(C(=O)c2sc3nc(-c4ccc(F)cc4)cn3c2C)CC1` gave a growth inhibition of 2.76%.
In the case of `CC(C)CNS(=O)(=O)c1ccc(S(=O)(=O)N2CCN(CCC#N)CC2)cc1`, the growth inhibition is reported as -4.15%.
For `CCCN1Cc2cccc(C(=O)Nc3ccc4c(c3)OCCO4)c2C1=O`, the growth inhibition was -5.64%.
In the case of `CCOC(=O)CN1CC23C=CC(O2)C(C(=O)NC2CCCCCC2)C3C1=O` (stereo not given), the growth inhibition is reported as 3.45%.
In the case of `Cc1nnc(NC(=O)CSc2nnc(Cc3cccn3C)n2C)s1`, the growth inhibition is reported as 24.4%.
